Experimental data from ChEMBL document CHEMBL2157930, “Synthesis and structure-activity relationship of berberine analogues in LDLR up-regulation and AMPK activation” (2012).
The source made the active and inactive calls.

Columns and labels:
HepG2 [1] = assay: Up regulation of LDLR expression in human HepG2 cells at 10 uM after 12 hrs by RT-PCR relative to untreated control; assay type: functional
How it was run: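 HepG2 cells (MEM, 10% FBS, about 70% confluent) treated at 10 uM for 12 h. LDLR mRNA measured by real-time RT-PCR, reverse transcription 42 °C for 15 min. Normalized to β-actin by the comparative threshold cycle method and expressed as fold of untreated control (set to 1). Mean ± SEM of 3 separate experiments.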

HepG2 [2] = assay: Increase in AMPKalpha phosphorylation in human HepG2 cells at 10 uM after 4 hrs by Western blot analysis relative to untreated control; assay type: cell-based
How it was run: (§1)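 HepG2 cells in MEM with 10% FBS and antibiotics, 37 °C, 5% CO2, plated the day before to about 70% confluence. Treated with vehicle or compound at 10 uM for 4 h. Whole-cell lysates were run on SDS-PAGE and Western blotted for Thr172-phospho-AMPKa and total AMPKa. Bands were scanned and p-AMPKa was expressed as a percentage of total AMPKa. Mean ± SEM of 3 experiments.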

HepG2 [3] = assay: Increase in total AMPKalpha level in human HepG2 cells at 10 uM after 4 hrs by Western blot analysis relative to untreated control; assay type: functional, cell-based; how it was run: as §1
HepG2 [4] = assay: Increase in AMPKalpha phosphorylation in human HepG2 cells at 10 uM after 4 hrs by Western blot analysis relative to untreated control relative to total AMPKalpha level; assay type: cell-based; how it was run: as §1
HepG2 [5] = assay: Induction of AMPKalpha phosphorylation in human HepG2 cells at 10 uM by Western blot analysis relative to untreated control; assay type: cell-based; details: TDE = time-dependent effect
How it was run: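 Time course in HepG2: cells given 10 uM for different time intervals. Western blot for Thr172-phospho-AMPKa and total AMPKa, bands quantified, p-AMPKa as a percentage of total, compared with untreated cells. Mean ± SEM of 3 repeats.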

HepG2 [6] = assay: Induction of AMPKalpha phosphorylation in human HepG2 cells after 4 hrs by Western blot analysis relative to untreated control; assay type: cell-based
How it was run: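 HepG2 cultured as above, about 70% confluent, then exposed to a range of concentrations for 4 h. Western blot for Thr172-phospho-AMPKa and total AMPKa, densitometry, p-AMPKa as a percentage of total, relative to untreated cells. Mean ± SEM of 3 experiments.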

L6 = assay: Induction of AMPKalpha phosphorylation in rat L6 cells; assay type: cell-based

COc1cc2cc3[n+](cc2cc1OC)CCc1c-3ccc(OC)c1OC.[Cl-]
fold change (FC) (HepG2 [1]): 0.92

CCOc1cc2cc3[n+](cc2cc1OC)CCc1cc2c(cc1-3)OCO2.[Cl-]
fold change (FC) (HepG2 [1]): 0.91

COc1ccc2cc3[n+](cc2c1Cl)CCc1cc2c(cc1-3)OCO2.[Cl-]
fold change (FC) (HepG2 [1]): 1.12

COc1cc2c(c(OC)c1OC)-c1cc3ccc(OC)c(OC)c3c[n+]1CC2.[Cl-]
fold change (FC) (HepG2 [1]): 0.88

COc1ccc2cc3[n+](cc2c1F)CCc1cc2c(cc1-3)OCO2.[Cl-]
fold change (FC) (HepG2 [1]): 1

[Cl-].c1c2c(cc3c1OCO3)-c1cc3cc4c(cc3c[n+]1CC2)OCCO4
fold change (FC) (HepG2 [1]): 0.96

CCOc1cc2c(cc1OC)CC[n+]1cc3c(OC)c(OC)ccc3cc1-2.[Cl-]
fold change (FC) (HepG2 [1]): 1

COc1ccc2cc3n(cc-2c1=O)CCc1cc2c(cc1-3)OCO2
Activity (HepG2 [2]): Active

COc1cc2c(cc1O)-c1cc3ccc(OC)c(OC)c3c[n+]1CC2.[Cl-] [COLUMBAMINE CHLORIDE]
fold change (FC) (HepG2 [1]): 1.15

COc1ccc2cc3[n+](cc2c1O)CCc1cc2c(cc1-3)OCO2
Activity (HepG2 [2]): Active

CCOc1cc2c(cc1OC)-c1cc3cc(OC)c(OC)cc3c[n+]1CC2.[Cl-]
fold change (FC) (HepG2 [1]): 1.04

COc1cc(Br)c2cc3[n+](cc2c1O)CCc1cc2c(cc1-3)OCO2.[Cl-]
fold change (FC) (HepG2 [1]): 0.94

CCOc1cc2c(cc1OC)CC[n+]1cc3cc(OC)c(OC)cc3cc1-2.[Cl-]
fold change (FC) (HepG2 [1]): 0.96

CCOc1cc2c(cc1OC)-c1cc3ccc(OC)c(OC)c3c[n+]1CC2.[Cl-]
fold change (FC) (HepG2 [1]): 1.02

COc1ccc2c(c1OC)CC[n+]1cc3c(OC)c(OC)ccc3cc1-2.[Cl-]
fold change (FC) (HepG2 [1]): 0.89

COc1ccc2cc3[n+](cc2c1OC)CCc1cc2c(cc1-3)OCO2.[Cl-] [BERBERINE CHLORIDE]
fold change (FC) (HepG2 [1]): 2.35 | Activity (HepG2 [2]): Active | Activity (HepG2 [3]): Active | fold change (FC) (HepG2 [4]): < 3.2

COc1cc2cc3[n+](cc2c(Cl)c1OC)CCc1cc2c(cc1-3)OCO2.[Cl-]
fold change (FC) (HepG2 [1]): 0.92

COc1cc2cc3[n+](cc2cc1OC)CCc1cc2c(cc1-3)OCO2.[Cl-] [PSEUDOBERBERINE]
fold change (FC) (HepG2 [1]): 3.23 | Activity (HepG2 [2]): Active | Activity (HepG2 [3]): Active | fold change (FC) (HepG2 [4]): 2.6 | Activity (HepG2 [5]): tde | Activity (HepG2 [6]): Dose-dependent effect | Activity (L6): Active
